These results are taken from ChEMBL document CHEMBL1124751, “Synthesis of perfluoroalkylated xylitol ethers and esters: new surfactants for biomedical uses” (J Med Chem, 1990).

Data set [1] in a line: Percent hemolysis for an erythrocyte suspension at 1% hemocrait at the concentration of 10 g/1g per L. In kind it is functional, Homo sapiens. Summed up: (§1)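 Washed human red cells at 1% hematocrit (8-9 × 10^7 cells/mL) in phosphate saline pH 7.4 were mixed 1:1 with surfactant/Pluronic F-68 dispersion in 9‰ NaCl and shaken 1 h at 37 °C. After centrifugation, supernatant hemoglobin was read at 540 nm. % hemolysis = 100 (OD_test − OD_NaCl)/(OD_H2O − OD_NaCl), with 9‰ NaCl as the 0% control and water as the 100% control.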

The nature of data set [2]: Hemolytic effect on human red blood cells when dispersed in Pluronic F-68 at the concentration of 10 g/1g per L. In kind it is functional. In outline: (§2)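 Human erythrocytes were freed of plasma and buffy coat (3300 rpm, 10 min, 10 °C), washed three times in isotonic phosphate saline pH 7.4, then suspended at 1% hematocrit. 2 mL suspension plus an equal volume of surfactant dispersion in Pluronic F-68 / 9‰ NaCl (g compound/g Pluronic per L) was shaken 1 h at 37 °C. Hemolysis was scored visually (0 to ++++).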

The nature of data set [3]: Solubility was determined. In kind it is physicochemical.
Data set [4] is described as follows: Percent hemolysis for an erythrocyte suspension at 1% hemocrait at the concentration of 20 g/ L. The data set is classed as functional, Homo sapiens. Summed up: as §1
Data set [5] is described as follows: Hemolytic effect on human red blood cells when dispersed in Pluronic F-68 at the concentration of 40 g/20 g per L. The data set is classed as functional. In outline: as §2
Data set [6] is described as follows: Growth and viability inhibition towards Namalva Lymphoblastoid Cell Culture at the concentration of 0.05 g/L after dispersion in pluronic F-68. In kind it is functional.
Data set [7] is described as follows: Growth inhibition towards Namalva Lymphoblastoid Cell Culture at the concentration of 0.1 g/L. The data set is classed as functional. Summed up: (§3)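 Namalva lymphoblastoid suspension culture (RPMI with 10% fetal calf serum, 37 °C, 7% CO2). 2 mL medium at about 3.10^5 cells/mL was mixed with 2 mL test solution, in five flasks, with a reference series in parallel. Cells were counted after 4 days of incubation, and viability was read by Trypan Blue exclusion. Results are % vs controls.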

Data set [8] can be described thus: Viability inhibition towards Namalva Lymphoblastoid Cell Culture at the concentration of 0.05 g/L after dispersion in pluronic F-68. In kind it is functional. In outline: as §3
Data set [9] in a line: Viability inhibition towards Namalva Lymphoblastoid Cell Culture at the concentration of 0.1 g/L. In kind it is functional. Summed up:
as §3

The test system of data set [10] is Mus musculus. The experiment in a line: Toxicity in mice when dispersed in Pluronic F-68 in […] aqueous NaCl of 42 g/22 g per L at the concentration of 1035 mg/kg body weight. The data set is classed as functional. Summed up: (§4)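 Single tail-vein injection into mice of about 20 g, about 0.5 mL (25 mL/kg body weight) per animal. The test article was a solution or dispersion of surfactant in Pluronic F-68, given as g compound/g Pluronic per L, in 9‰ aqueous NaCl. Symptoms, behavior, mortality and body-weight gain were recorded for 80 days after injection. Survival was reported as survivors/injected in a series of 10 mice.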

The test system of data set [11] is Mus musculus. The data set is described as follows: Toxicity in mice when dispersed in Pluronic F-68 in […] aqueous NaCl of 50 g/15 g per L at the concentration of 1187 mg/kg body weight. The data set is classed as functional. In outline: as §4
Data set [12] in a line: Hemolytic effect on human red blood cells when dispersed in Pluronic F-68 at the concentration of 20 g/10 g per L. In kind it is functional. Summed up: as §2
Data set [13] can be described thus: Percent hemolysis for an erythrocyte suspension at 1% hemocrait at the concentration of 20 g/10 g per L. The data set is classed as functional, Homo sapiens. In outline: as §1
The nature of data set [14]: Growth inhibition towards Namalva Lymphoblastoid Cell Culture at the concentration of 0.05 g/L after dispersion in pluronic F-68. The data set is classed as functional. The conditions noted are these: in the assay text read “concentration of 0.1 g/L” for “concentration of 0.05 g/L”. Summed up: as §3
For data set [15], the system named is Mus musculus. The experiment in a line: Toxicity in mice when dispersed in Pluronic F-68 in […] aqueous NaCl of 20 g/10 g per L at the concentration of 455,mg/Kg body weight. In kind it is functional. Summed up:
as §4

A short description of data set [16]: Percent hemolysis for an erythrocyte suspension at 1% hemocrait at the concentration of 10 g/ L. In kind it is functional, Homo sapiens. Summed up:
as §1

The nature of data set [17]: Growth and viability inhibition towards Namalva Lymphoblastoid Cell Culture after resowing at the concentration of 0.1 g/L. The data set is classed as functional. In outline: (§5)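 Namalva lymphoblastoid cells in suspension (RPMI, 10% fetal calf serum, 37 °C, 7% CO2). Five flasks per test, each with 2 mL medium at about 3.10^5 cells/mL plus 2 mL test solution, alongside a reference series. After 4 days the compound was removed. Cells were washed and resown in 4 mL medium, and growth and viability were reported as % vs controls.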

Data set [18] is described as follows: Growth and viability inhibition towards Namalva Lymphoblastoid Cell Culture after resowing at the concentration of 0.2 g/L. In kind it is functional. Summed up:
as §5

Data set [19] in a line: Hemolytic effect on human red blood cells when dispersed in Pluronic F-68 at the concentration of 40 g/10 g per L. In kind it is functional. Summed up:
as §2

The subject of data set [20] is Mus musculus. The experiment in a line: Toxicity in mice when dispersed in Pluronic F-68 in […] aqueous NaCl of 0.1 g and at the concentration of 2,mg/Kg body weight. In kind it is functional. Summed up:
as §4

A short description of data set [21]: Growth inhibition towards Namalva Lymphoblastoid Cell Culture at the concentration of 0.2 g/L. The data set is classed as functional. Summed up: as §3
The nature of data set [22]: Viability inhibition towards Namalva Lymphoblastoid Cell Culture at the concentration of 0.2 g/L. The data set is classed as functional. Summed up: as §3
The nature of data set [23]: Hemolytic effect on human red blood cells when dispersed in Pluronic F-68 at the concentration of 20 g/5 g per L. In kind it is functional. In outline: as §2
Data set [24] concerns Mus musculus. The experiment in a line: Toxicity in mice when dispersed in Pluronic F-68 in […] aqueous NaCl of 20 g/5 g per L at the concentration of 491 mg/kg body weight. The data set is classed as functional. In outline:
as §4

A short description of data set [25]: Hemolytic effect on human red blood cells when dispersed in Pluronic F-68 at the concentration of 10 g/2.5g per L. The data set is classed as functional. In outline: as §2
Data set [26] is described as follows: Viability inhibition towards Namalva Lymphoblastoid Cell Culture at the concentration of 0.1 g/L and after detoxification on anionic exchanger. The data set is classed as functional. Summed up: as §3
Data set [27] in a line: Growth inhibition towards Namalva Lymphoblastoid Cell Culture at the concentration of 0.1 g/L and after detoxification on anionic exchanger. In kind it is functional. In outline: as §3
Data set [28] can be described thus: Growth and viability inhibition towards Namalva Lymphoblastoid Cell Culture after resowing at the concentration of 0.1 g/L and after detoxification on anionic exchanger. In kind it is functional. In outline: as §5
Data set [29] deals with Mus musculus. The data set is described as follows: Toxicity in mice when dispersed in Pluronic F-68 in […] aqueous NaCl of 40 g/10 g per L at the concentration of 1034 mg/kg body weight. In kind it is functional.
In data set [30] the test system is Mus musculus. The experiment in a line: Toxicity in mice when dispersed in Pluronic F-68 in […] aqueous NaCl of 15 g/3.73g per L at the concentration of 371 mg/kg body weight. In kind it is functional. In outline: as §4
Data set [31] can be described thus: Percent hemolysis for an erythrocyte suspension at 1% hemocrait at the concentration of 1 g/L. The data set is classed as functional, Homo sapiens. In outline: as §1
Data set [32] in a line: Hemolytic effect on human red blood cells when dispersed in Pluronic F-68 at the concentration of 10 g/5g per L. In kind it is functional. In outline: as §2
In data set [33] the test system is Mus musculus. The experiment in a line: Toxicity in mice when dispersed in Pluronic F-68 in […] aqueous NaCl of 0.1 g at the concentration of 2,mg/Kg body weight. In kind it is functional. Summed up: as §4
A short description of data set [34]: Hemolytic effect on human red blood cells when dispersed in Pluronic F-68 at the concentration of 1 g/0.05 g per L. The data set is classed as functional. In outline: as §2
A short description of data set [35]: Hemolytic effect on human red blood cells when dispersed in Pluronic F-68 at the concentration of 20 g/1 g per L. In kind it is functional. Summed up:
as §2

A short description of data set [36]: Percent hemolysis for an erythrocyte suspension at 1% hemocrait at the concentration of 1 g/0.05 g per L. The data set is classed as functional, Homo sapiens. In outline: as §1
The subject of data set [37] is Mus musculus. The experiment in a line: Toxicity in mice when dispersed in Pluronic F-68 in […] aqueous NaCl of 20 g/10 g per L at the concentration of 443 mg/kg body weight. In kind it is functional. In outline:
as §4

Values after ≈ are worked out from the molar mass of the structure shown.

For the compound `OCC(O)C(O)C(O)COC/C=C/C(F)(F)C(F)(F)C(F)(F)C(F)(F)C(F)(F)C(F)(F)C(F)(F)C(F)(F)F` (stereo not given), the Hemolysis in data set [1], in data set [4], in data set [13] and in data set [16] was 0% each time. In addition, the values for the Activity in data set [2], in data set [5] and in [12] were 16.4 mM, 65.6 mM and 32.8 mM, respectively. Also, the solubility in [3] came to 50 µg/mL (≈ 81.9 µM). Besides, the Resowing came to 115% in [6] and 100% in data set [17]. In addition, the figures for the Growth in data set [7] and in [14] were 78% and 108%, respectively. In addition, the values for the Viability in data set [8] and in data set [9] were 98% and 97%, respectively. The Survival ratio came to 8 in the data set with Mus musculus [10], 5 in the data set on Mus musculus [11] and 10 with Mus musculus [15].
In data set [3], `O=C(CCC(F)(F)C(F)(F)C(F)(F)C(F)(F)C(F)(F)C(F)(F)C(F)(F)C(F)(F)F)OCC(O)C(O)C(O)CO` (stereo not given) came in with a solubility of less than 10 µg/mL.
`OCC(O)C(O)C(O)COC/C=C/C(F)(F)C(F)(F)C(F)(F)C(F)(F)C(F)(F)C(F)(F)F` (stereo not given) came in with a solubility in [3] of less than 1000 µg/mL. For the same compound, the Resowing in data set [18] amounted to 95%; in data set [28] it was 105%; in data set [17], 96%. Further, the Activity in data set [19] is 78.4 mM; in [23], 39.2 mM; in [25], 19.6 mM. Further, the Survival ratio with Mus musculus [20] worked out at 10; in the data set on Mus musculus [24], 8; in the data set with Mus musculus [29], 0; with Mus musculus [30], 10. Moreover, the Growth in [21] turned out to be 86%; in data set [7] it was 23%; in [27], 78%. The figures for the Viability in [9], in data set [22] and in data set [26] were 80%, 98% and 93%, respectively.
For the compound `O=C(CCC(F)(F)C(F)(F)C(F)(F)C(F)(F)C(F)(F)F)OCC(O)C(O)C(O)CO` (stereo not given), in [3], the solubility was found to be 500 µg/mL (≈ 1050 µM).
As to `OCC(O)C(O)C(O)COC/C=C/C(F)(F)C(F)(F)C(F)(F)C(F)(F)F` (stereo not given), the solubility in [3] was less than 5000 µg/mL. In addition, the Hemolysis in data set [31] and in data set [36] was 0% in each case. The Growth in data set [7] turned out to be 32%; in data set [27], 125%. The Activity in data set [32] came out at 24.4 mM; in data set [34], 2.4 mM; in data set [35], 48.7 mM. The Survival ratio is 10 in the data set with Mus musculus [33] and 9 in the data set with Mus musculus [37]. Besides, the Viability in [9] is 87%; in [26], 95%. Besides, the Resowing in data set [28] was found to be 105%; in data set [17] it was 106%.

In general, solubility refers to the dissolved amount per volume that the medium holds. Higher therefore signals much dissolved substance.
